Measured values taken from ChEMBL document CHEMBL1135955, “Substituted benzocyloheptenes as potent and selective alpha(v) integrin antagonists” (Bioorg Med Chem Lett, 2002).
pIC50: −log10 of the molar value.

Tests used:
[1] = organism: Homo sapiens; assay: Oral absorption using Caco-2 cell monolayers.; type: ADME; details: in vitro
[2] = target: Integrin alpha-IIb/beta-3 (Homo sapiens, UniProt P05106+P08514); assay: Displacement of fibrinogen from Human integrin alphaIIb-beta3; type: protein-complex assay
Procedure, shortened: (§1)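 Purified-receptor ligand-binding assay on human integrins αvβ3 and αvβ5 (vitronectin displacement) and αIIbβ3 (receptor from platelets). Bound ligand was detected indirectly by colorimetric reading after adding an anti-biotin antibody coupled to alkaline phosphatase. IC50 came from sigmoid variable-slope fits of dose–response data from at least two experiments per compound.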

[3] = target: Integrin alpha-V/beta-5 (Homo sapiens, UniProt P06756+P18084); assay: Displacement of vitronectin from human integrin alphaV-beta5; type: protein-complex assay; procedure, shortened: as §1
[4] = target: Integrin alpha-V/beta-3 (Homo sapiens, UniProt P05106+P06756); assay: Displacement of vitronectin from Human integrin alphaV-beta3; type: protein-complex assay; procedure, shortened: as §1
[5] = tested on: IGROV-1; assay: Cellular adhesion inhibitory concentration with IGROV-1 cell line.; type: functional, cell-based; details: Homo sapiens
Procedure, shortened: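 Human ovarian carcinoma IGROV-1 cells were preincubated with compound before adhesion. They were then washed, fixed and stained with crystal violet, and adhesion was quantified by image analysis. IC50 came from sigmoid variable-slope fits of dose–response sets from at least two experiments.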

Chain of Integrin alpha-IIb/beta-3 (P05106 27-788 limits assumed): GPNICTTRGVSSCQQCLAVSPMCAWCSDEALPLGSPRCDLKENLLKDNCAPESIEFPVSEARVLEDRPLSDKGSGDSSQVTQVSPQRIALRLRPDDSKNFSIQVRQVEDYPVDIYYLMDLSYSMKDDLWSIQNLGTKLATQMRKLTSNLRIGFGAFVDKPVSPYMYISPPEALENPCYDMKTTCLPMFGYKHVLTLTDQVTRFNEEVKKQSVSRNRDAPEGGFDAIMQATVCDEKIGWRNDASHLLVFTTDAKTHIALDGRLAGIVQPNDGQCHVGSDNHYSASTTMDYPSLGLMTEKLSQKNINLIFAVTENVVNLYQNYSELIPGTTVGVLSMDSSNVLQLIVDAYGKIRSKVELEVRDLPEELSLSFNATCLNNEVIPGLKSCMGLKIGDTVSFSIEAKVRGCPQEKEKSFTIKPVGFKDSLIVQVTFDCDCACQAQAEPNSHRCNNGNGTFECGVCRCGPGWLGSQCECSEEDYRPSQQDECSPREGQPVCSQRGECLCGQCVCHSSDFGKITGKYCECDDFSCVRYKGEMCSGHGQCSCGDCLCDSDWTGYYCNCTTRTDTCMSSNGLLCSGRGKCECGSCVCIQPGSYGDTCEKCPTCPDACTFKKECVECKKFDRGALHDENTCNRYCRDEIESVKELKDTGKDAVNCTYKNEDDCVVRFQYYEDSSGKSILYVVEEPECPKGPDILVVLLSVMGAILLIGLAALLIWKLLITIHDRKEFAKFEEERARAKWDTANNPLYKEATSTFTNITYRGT
Chain of Integrin alpha-IIb/beta-3 (P08514 32-887 limits assumed): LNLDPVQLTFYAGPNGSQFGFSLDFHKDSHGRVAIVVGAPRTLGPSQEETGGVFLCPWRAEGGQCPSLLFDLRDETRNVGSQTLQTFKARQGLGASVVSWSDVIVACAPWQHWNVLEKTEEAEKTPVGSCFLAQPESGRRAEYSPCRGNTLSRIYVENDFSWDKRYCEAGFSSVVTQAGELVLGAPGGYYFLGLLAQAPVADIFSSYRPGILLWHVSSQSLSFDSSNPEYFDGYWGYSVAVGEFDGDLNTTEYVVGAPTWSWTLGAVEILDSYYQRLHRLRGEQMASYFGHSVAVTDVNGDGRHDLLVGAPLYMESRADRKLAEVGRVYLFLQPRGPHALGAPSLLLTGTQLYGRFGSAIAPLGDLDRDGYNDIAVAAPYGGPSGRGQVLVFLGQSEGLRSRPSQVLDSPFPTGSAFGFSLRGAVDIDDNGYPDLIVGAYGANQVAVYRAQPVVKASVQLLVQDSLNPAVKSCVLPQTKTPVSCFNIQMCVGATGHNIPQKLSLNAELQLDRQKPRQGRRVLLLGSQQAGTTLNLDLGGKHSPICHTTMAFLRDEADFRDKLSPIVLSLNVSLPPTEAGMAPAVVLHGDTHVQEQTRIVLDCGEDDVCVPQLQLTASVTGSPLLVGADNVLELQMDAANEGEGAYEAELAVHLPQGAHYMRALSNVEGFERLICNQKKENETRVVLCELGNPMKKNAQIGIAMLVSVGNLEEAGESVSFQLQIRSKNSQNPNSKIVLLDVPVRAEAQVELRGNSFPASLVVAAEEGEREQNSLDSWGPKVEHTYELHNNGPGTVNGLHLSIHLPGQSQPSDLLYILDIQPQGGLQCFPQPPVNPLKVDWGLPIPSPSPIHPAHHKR
Chain of Integrin alpha-IIb/beta-3 (P08514 891-1039 limits assumed): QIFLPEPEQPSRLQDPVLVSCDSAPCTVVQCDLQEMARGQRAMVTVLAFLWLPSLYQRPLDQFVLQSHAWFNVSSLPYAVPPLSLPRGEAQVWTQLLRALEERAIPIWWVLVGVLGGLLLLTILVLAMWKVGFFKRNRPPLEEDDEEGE
Chain of Integrin alpha-V/beta-3 (P05106 27-788 limits assumed): as the sequence (P05106 27-788 limits assumed) above
Chain of Integrin alpha-V/beta-3 (P06756 31-889 limits assumed): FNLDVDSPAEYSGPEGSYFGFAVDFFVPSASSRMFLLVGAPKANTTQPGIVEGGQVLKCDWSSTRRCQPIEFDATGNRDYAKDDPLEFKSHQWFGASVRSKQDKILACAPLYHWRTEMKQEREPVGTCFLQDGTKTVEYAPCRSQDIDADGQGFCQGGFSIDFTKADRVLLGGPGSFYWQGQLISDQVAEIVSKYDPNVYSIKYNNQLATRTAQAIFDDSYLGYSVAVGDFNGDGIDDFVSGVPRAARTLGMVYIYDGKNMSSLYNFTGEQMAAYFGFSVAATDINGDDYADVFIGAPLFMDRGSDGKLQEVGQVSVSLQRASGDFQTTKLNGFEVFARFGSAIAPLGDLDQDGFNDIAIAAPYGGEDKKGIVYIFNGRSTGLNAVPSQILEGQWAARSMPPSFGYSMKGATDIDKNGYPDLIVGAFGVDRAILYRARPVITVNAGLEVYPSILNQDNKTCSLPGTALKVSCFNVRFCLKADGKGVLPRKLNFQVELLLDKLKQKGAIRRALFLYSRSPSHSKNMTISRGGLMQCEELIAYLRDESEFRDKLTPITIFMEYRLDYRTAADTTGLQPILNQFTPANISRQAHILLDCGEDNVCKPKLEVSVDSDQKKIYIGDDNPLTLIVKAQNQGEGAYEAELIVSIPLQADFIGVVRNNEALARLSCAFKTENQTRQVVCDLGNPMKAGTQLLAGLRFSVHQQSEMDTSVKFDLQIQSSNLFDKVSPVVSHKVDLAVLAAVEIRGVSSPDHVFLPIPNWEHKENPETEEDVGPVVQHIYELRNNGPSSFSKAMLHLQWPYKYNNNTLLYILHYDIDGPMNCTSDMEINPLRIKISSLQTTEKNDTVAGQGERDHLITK
Chain of Integrin alpha-V/beta-3 (P06756 891-1048 limits assumed): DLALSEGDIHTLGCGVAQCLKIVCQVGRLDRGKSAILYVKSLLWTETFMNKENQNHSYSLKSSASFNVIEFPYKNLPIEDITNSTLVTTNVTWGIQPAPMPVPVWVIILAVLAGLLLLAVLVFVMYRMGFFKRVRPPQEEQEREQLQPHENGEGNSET
Chain of Integrin alpha-V/beta-5 (P06756 31-889 limits assumed): as the sequence (P06756 31-889 limits assumed) above
Chain of Integrin alpha-V/beta-5 (P06756 891-1048 limits assumed): as the sequence (P06756 891-1048 limits assumed) above
Chain of Integrin alpha-V/beta-5 (P18084 24-799 limits assumed): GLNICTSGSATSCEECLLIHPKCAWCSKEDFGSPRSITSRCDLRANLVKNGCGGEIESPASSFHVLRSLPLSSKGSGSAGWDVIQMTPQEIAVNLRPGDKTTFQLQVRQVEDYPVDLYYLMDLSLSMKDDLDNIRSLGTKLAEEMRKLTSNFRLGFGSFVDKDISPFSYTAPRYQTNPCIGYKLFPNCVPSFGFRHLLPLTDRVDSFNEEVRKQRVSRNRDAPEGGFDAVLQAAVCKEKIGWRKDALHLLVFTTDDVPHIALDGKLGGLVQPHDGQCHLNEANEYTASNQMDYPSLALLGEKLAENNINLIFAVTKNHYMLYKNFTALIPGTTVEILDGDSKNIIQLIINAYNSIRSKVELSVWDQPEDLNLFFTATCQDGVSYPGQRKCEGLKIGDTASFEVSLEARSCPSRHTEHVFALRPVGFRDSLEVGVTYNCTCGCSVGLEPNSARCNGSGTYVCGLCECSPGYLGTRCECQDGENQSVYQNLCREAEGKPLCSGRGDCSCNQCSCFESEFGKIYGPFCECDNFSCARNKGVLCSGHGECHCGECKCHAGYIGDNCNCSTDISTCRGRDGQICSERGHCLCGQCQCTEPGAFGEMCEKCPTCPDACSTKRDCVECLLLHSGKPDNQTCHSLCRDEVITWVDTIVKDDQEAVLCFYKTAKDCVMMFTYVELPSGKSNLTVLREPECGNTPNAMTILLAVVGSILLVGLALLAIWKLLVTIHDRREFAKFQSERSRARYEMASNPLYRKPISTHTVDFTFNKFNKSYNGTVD

An Absorption [1] of 92%, a pIC50 [2] of 5.83 and a pIC50 [3] of 9.52 were found for `O=C(O)CC1CC(CNC(=O)CCCc2ccc3c(n2)NCCC3)=CCc2ccccc21` (stereo not given) in this work. For the same compound, the pIC50 [4] was 9.52 and the pIC50 [5] was 8.16.
An Absorption [1] of 93%, a pIC50 [2] of 5.77 and a pIC50 [3] of 7.66 were found for `O=C(O)CC1CC(CNC(=O)CCNc2ccccn2)=CCc2ccccc21` (stereo not given) in this work. The pIC50 [4] was 6.23 and the pIC50 [5] was 6.47.
An Absorption [1] of under 20%, a pIC50 [2] of 6.48 and a pIC50 [3] of 10.00 were found for `O=C(O)CC1CC(CNC(=O)CCCNC2=NCCCN2)=CCc2ccccc21` (stereo not given) in this work. It also gave a pIC50 [4] of 9.70 and a pIC50 [5] of 8.57.
An Absorption [1] of 96%, a pIC50 [2] of under 5.00 and a pIC50 [3] of 7.70 were found for `O=C(O)CC1CC(CNC(=O)CCCNc2nccs2)=CCc2ccccc21` (stereo not given) in this work. It also gave a pIC50 [4] of 7.35 and a pIC50 [5] of 7.40.
An Absorption [1] of 96%, a pIC50 [2] of 5.92 and a pIC50 [3] of 9.05 were found for `O=C(O)CC1CC(CNC(=O)CCCCNc2ccccn2)=CCc2ccccc21` (stereo not given) in this work. The pIC50 [4] was 8.57 and the pIC50 [5] was 7.92.
An Absorption [1] of 94%, a pIC50 [2] of 6.18 and a pIC50 [3] of 7.40 were found for `CN(CCCC(=O)NCC1=CCc2ccccc2C(CC(=O)O)C1)c1ccccn1` (stereo not given) in this work. It also gave a pIC50 [4] of 7.17 and a pIC50 [5] of 5.69.
An Absorption [1] of under 20%, a pIC50 [2] of 5.99 and a pIC50 [3] of 9.30 were found for `O=C(O)CC1CC(CNC(=O)CCCNc2nc3ccccc3[nH]2)=CCc2ccccc21` (stereo not given) in this work. It also gave a pIC50 [4] of 9.22 and a pIC50 [5] of 8.74.
An Absorption [1] of 95%, a pIC50 [2] of 5.36 and a pIC50 [3] of 9.10 were found for `O=C(O)CC1CC(CNC(=O)CCCNc2ccccn2)=CCc2ccccc21` (stereo not given) in this work. It also gave a pIC50 [4] of 8.72 and a pIC50 [5] of 8.70.
An Absorption [1] of under 20%, a pIC50 [2] of 6.96 and a pIC50 [3] of 9.70 were found for `O=C(O)CC1CC(CNC(=O)CCCNC2=NCCN2)=CCc2ccccc21` (stereo not given) in this work. It also gave a pIC50 [4] of 9.52 and a pIC50 [5] of 7.74.
An Absorption [1] of 23%, a pIC50 [2] of 6.26 and a pIC50 [3] of 6.92 were found for `O=C(O)CC1CC(CNC(=O)CCNCc2ccccn2)=CCc2ccccc21` (stereo not given) in this work. It also gave a pIC50 [4] of 6.07 and a pIC50 [5] of 5.57.
